For orientation: inhibition means the percentage by which the read-out fell short of the control. A low value points to a weak effect.

Bounds are passed on as bounds.

Experiment [1] deals with Hepatocyte growth factor receptor (Homo sapiens) (UniProt P08581). Nature of the experiment: Inhibition of MET at 10 uM.
Experiment [2] has as its target Insulin-like growth factor 1 receptor (Homo sapiens) (UniProt P08069). Kind of experiment: Inhibition of IGF1R at 10 uM.
Experiment [3] has as its target Vascular endothelial growth factor receptor 3 (Homo sapiens, UniProt P35916). Nature of the experiment: Inhibition of VEGFR3 at 10 uM.
Experiment [4] deals with Platelet-derived growth factor receptor beta (Homo sapiens) (UniProt P09619). Nature of the experiment: Inhibition of PDGFRbeta at 10 uM.
The target of experiment [5] is Serine/threonine-protein kinase PLK1 (Homo sapiens) (UniProt P53350). Kind of experiment: Inhibition of PLK1 at 10 uM.
For experiment [6], the target named is Proto-oncogene tyrosine-protein kinase Src (Homo sapiens) (UniProt P12931). Kind of experiment: Inhibition of SRC at 10 uM.
For experiment [7], the species on record is Homo sapiens. Kind of experiment: Inhibition of CK2-alpha1 at 10 uM.
For experiment [8], the target named is RAC-alpha serine/threonine-protein kinase (Homo sapiens) (UniProt P31749). Kind of experiment: Inhibition of AKT1 at 10 uM.
Experiment [9] has as its target Vascular endothelial growth factor receptor 2 (Homo sapiens) (UniProt P35968). Kind of experiment: Inhibition of VEGFR2 at 10 uM.
The target in experiment [10] is Receptor-type tyrosine-protein kinase FLT3 (Homo sapiens) (UniProt P36888). Kind of experiment: Inhibition of FLT3 at 10 uM.
The target in experiment [11] is T1, Ephrin type-B receptor 4 (Homo sapiens) (UniProt P54760).
T1 sequence (whole entry): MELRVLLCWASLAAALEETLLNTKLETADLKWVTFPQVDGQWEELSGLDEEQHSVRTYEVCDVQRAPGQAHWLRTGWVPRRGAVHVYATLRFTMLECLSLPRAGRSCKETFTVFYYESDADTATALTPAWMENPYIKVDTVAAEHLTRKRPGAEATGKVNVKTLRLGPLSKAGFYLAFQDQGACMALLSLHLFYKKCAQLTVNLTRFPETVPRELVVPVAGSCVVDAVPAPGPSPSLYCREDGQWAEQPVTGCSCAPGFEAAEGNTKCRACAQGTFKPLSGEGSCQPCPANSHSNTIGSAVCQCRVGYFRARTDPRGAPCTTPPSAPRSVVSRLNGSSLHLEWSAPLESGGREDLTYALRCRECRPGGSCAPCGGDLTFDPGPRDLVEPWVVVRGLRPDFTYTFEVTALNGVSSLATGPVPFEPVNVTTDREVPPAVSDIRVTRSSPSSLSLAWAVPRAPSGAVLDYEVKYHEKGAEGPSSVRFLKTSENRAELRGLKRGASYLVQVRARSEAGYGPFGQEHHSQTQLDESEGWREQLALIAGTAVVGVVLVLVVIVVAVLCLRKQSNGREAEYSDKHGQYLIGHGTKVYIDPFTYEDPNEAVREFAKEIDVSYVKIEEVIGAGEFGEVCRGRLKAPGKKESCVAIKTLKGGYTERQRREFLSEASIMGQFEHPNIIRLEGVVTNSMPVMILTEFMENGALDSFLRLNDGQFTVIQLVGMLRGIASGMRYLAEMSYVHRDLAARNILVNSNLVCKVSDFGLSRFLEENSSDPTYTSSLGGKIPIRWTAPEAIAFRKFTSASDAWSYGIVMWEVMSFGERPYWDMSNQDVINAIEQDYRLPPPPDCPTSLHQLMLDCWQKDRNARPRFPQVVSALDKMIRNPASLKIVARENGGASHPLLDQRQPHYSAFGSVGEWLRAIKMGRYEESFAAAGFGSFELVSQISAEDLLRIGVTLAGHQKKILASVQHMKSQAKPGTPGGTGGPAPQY
Nature of the experiment: Inhibition of EphB4 at 10 uM.

Experiment [12] has as its system NCI-H460. Nature of the experiment: Antiproliferative activity against human NCI-H460 cells at 100 uM after 48 hrs relative to control. It is filed as functional. The settings on record: NCI-H460, 48 h. The method in brief: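 NCI three-cell-line prescreen (MCF7 breast, NCI-H460 non-small cell lung, SF-268 CNS). Cells inoculated and preincubated in microtiter plates, then exposed to test agent at 10^-4 M for 48 h. Alamar blue end-point read-out. Growth of treated cells expressed as percent of untreated control cells.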

Experiment [13] concerns the target 3-phosphoinositide-dependent protein kinase 1 (Homo sapiens) (UniProt O15530). Kind of experiment: Inhibition of PDK1 at 10 uM.
The target of experiment [14] is Serine/threonine-protein kinase PAK 4 (Homo sapiens) (UniProt O96013). Nature of the experiment: Inhibition of PAK4 at 10 uM.
In experiment [15] the target is Angiopoietin-1 receptor (Homo sapiens) (UniProt Q02763). Kind of experiment: Inhibition of TIE2 at 10 uM.

Serine/threonine-protein kinase PLK1 (Homo sapiens), sequence (P53350 whole entry): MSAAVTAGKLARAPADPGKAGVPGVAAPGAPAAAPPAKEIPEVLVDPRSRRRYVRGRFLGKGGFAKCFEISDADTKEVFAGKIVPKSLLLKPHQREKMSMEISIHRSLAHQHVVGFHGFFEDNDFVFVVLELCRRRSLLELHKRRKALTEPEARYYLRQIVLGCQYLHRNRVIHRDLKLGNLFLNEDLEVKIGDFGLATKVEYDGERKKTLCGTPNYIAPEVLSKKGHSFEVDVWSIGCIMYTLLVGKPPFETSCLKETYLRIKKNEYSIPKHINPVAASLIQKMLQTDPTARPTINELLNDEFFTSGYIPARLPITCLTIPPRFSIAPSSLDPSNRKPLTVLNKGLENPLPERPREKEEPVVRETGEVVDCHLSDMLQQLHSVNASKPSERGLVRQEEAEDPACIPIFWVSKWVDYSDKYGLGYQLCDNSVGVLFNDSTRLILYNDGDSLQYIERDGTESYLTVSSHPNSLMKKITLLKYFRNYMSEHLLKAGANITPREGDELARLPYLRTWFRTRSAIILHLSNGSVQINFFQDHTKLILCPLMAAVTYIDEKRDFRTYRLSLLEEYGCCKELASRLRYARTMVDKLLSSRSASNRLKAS
Serine/threonine-protein kinase PAK 4 (Homo sapiens), sequence (O96013 whole entry, looked up): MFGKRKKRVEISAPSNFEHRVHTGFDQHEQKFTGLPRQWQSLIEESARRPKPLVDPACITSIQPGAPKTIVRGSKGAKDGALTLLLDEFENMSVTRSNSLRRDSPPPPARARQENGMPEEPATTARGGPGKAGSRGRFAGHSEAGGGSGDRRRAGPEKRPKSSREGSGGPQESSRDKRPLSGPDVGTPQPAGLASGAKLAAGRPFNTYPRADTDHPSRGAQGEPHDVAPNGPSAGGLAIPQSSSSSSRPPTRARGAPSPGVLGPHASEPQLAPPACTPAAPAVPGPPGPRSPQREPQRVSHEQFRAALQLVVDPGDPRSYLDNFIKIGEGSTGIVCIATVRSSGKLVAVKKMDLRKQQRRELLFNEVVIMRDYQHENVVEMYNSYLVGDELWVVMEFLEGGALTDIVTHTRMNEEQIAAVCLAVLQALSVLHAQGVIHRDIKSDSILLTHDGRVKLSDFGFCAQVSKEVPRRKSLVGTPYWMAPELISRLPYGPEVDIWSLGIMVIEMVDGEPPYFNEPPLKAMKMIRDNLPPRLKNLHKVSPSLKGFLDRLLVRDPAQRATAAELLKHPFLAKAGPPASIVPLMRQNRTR
Receptor-type tyrosine-protein kinase FLT3 (Homo sapiens), sequence (P36888 whole entry): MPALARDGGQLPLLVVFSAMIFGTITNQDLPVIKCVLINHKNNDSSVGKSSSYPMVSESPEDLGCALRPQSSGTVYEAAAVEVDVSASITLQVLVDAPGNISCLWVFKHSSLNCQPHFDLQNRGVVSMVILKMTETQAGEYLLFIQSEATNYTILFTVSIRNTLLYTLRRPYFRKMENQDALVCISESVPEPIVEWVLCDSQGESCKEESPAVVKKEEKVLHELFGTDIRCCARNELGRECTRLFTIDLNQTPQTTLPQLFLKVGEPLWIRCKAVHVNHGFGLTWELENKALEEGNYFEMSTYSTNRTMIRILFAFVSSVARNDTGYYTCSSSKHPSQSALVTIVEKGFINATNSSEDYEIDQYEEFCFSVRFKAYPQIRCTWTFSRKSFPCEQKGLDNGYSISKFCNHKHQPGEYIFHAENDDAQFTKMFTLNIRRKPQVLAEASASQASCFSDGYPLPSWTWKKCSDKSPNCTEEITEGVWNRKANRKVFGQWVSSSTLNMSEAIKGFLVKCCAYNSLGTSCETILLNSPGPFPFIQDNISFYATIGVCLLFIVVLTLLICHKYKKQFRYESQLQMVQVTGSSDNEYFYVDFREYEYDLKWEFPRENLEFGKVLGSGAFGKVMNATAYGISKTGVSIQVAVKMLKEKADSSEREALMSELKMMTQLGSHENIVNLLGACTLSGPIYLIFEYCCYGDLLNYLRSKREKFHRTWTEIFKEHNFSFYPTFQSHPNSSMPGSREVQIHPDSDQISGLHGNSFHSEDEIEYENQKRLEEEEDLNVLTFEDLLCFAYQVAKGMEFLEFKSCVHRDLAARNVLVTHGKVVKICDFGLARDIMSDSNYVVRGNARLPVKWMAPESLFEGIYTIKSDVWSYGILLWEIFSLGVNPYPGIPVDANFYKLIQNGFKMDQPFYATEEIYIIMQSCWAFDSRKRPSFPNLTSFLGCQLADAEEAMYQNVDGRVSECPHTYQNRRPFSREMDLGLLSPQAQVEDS
Insulin-like growth factor 1 receptor (Homo sapiens), sequence (P08069 31-736 limits assumed): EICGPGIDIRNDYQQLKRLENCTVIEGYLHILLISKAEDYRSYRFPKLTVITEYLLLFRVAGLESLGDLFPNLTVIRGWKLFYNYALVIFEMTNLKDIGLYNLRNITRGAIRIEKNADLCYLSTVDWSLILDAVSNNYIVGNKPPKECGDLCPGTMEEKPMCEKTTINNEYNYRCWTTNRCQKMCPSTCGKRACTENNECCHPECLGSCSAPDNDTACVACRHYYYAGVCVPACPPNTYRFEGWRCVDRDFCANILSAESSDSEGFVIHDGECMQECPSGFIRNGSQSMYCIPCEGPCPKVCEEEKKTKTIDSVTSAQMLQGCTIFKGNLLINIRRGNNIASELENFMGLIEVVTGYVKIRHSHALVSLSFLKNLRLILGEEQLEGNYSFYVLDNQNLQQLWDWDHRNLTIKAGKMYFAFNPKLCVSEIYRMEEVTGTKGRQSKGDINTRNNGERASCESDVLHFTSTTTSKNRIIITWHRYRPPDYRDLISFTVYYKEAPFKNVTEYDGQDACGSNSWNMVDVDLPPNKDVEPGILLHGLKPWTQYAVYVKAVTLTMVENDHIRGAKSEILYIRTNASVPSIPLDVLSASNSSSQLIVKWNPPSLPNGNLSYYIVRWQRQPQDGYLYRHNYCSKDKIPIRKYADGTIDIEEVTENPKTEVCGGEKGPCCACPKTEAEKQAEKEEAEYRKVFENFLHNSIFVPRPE
Insulin-like growth factor 1 receptor (Homo sapiens), sequence (P08069 741-1367 limits assumed): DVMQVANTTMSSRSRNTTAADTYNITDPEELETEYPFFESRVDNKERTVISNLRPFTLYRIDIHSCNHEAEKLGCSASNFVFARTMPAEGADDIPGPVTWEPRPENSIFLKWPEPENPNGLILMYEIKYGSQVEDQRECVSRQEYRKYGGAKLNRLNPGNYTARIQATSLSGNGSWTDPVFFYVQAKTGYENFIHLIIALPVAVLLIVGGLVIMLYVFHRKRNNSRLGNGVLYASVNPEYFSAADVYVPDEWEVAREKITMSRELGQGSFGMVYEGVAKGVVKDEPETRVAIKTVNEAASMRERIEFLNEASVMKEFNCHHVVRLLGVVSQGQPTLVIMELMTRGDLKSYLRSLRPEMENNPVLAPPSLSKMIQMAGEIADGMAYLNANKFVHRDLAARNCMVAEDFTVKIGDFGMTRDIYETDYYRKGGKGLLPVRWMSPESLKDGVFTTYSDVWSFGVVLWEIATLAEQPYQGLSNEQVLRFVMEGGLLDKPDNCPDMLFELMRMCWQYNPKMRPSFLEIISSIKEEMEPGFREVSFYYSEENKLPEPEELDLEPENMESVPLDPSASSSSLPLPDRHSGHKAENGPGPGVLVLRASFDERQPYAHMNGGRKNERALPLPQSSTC
Platelet-derived growth factor receptor beta (Homo sapiens), sequence (P09619 whole entry): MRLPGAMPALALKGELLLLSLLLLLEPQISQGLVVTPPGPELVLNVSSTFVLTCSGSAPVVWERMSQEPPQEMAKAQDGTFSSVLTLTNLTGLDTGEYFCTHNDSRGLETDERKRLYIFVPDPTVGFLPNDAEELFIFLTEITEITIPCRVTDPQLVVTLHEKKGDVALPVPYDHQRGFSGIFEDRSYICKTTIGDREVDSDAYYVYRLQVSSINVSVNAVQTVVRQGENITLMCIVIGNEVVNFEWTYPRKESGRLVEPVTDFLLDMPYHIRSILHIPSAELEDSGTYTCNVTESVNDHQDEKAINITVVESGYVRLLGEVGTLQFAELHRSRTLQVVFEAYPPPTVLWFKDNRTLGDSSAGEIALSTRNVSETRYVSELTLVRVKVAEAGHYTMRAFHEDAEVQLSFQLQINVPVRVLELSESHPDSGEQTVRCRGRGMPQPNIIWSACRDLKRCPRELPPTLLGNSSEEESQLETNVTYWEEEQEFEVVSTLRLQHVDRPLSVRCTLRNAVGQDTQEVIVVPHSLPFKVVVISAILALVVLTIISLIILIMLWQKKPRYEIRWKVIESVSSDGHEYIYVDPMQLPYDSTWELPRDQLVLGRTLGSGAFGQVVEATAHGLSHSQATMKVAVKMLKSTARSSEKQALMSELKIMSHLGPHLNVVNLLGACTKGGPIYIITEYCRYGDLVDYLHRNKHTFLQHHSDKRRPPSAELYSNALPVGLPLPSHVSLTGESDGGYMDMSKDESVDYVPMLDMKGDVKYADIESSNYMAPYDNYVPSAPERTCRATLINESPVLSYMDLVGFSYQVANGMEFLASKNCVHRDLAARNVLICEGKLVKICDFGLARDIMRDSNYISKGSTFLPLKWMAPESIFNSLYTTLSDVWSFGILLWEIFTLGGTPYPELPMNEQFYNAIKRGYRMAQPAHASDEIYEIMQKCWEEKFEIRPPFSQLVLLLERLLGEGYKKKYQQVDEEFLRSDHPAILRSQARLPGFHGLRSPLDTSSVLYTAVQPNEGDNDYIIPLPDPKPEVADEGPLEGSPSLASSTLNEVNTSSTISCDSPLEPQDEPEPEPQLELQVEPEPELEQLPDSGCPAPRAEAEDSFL

As to `O=C1Cc2cnn(-c3ccccc3Br)c2-c2ccccc2N1`, the inhibition in experiment [1], in experiment [2], in experiment [3], in [4], in [5] and in experiment [6] was less than 40% in each case. Besides, the inhibition in [7], in experiment [8], in experiment [9], in experiment [10], in experiment [11] and in experiment [13] was less than 40% each time. Besides, the inhibition in experiment [14] and in experiment [15] was less than 40% each time. The molecule further registered a growth, % of control at 100 µM in [12] of 44%.
Regarding `O=C1Cc2cnn(-c3ccccc3Cl)c2-c2ccccc2N1`, the inhibition in experiment [1], in experiment [2], in [3], in experiment [4], in experiment [5] and in experiment [6] was less than 40% each time. Besides, the inhibition in experiment [7], in experiment [8], in [9], in [10], in experiment [11] and in [13] was less than 40% each time. Moreover, the inhibition in experiment [14] and in experiment [15] was less than 40% in each case. In addition, the growth, % of control at 100 µM in [12] stood at 53%.
Take `Cc1ccccc1-n1ncc2c1-c1ccccc1NC(=O)C2`: the inhibition in experiment [1], in [2], in [3], in [4], in [5] and in [6] was less than 40% throughout. Moreover, the inhibition in [7], in experiment [8], in experiment [9], in experiment [10], in [11] and in [13] was less than 40% in each case. The inhibition in experiment [14] and in experiment [15] was less than 40% each time. Also, the growth, % of control at 100 µM in experiment [12] was 49%.
Take `O=C1Cc2cnn(-c3ccc([N+](=O)[O-])cc3)c2-c2ccccc2N1`: the inhibition in experiment [1], in [2], in experiment [3], in experiment [4], in [5] and in experiment [6] was less than 40% each time. Besides, the inhibition in experiment [7], in experiment [8], in experiment [9], in [10], in experiment [11] and in experiment [13] was less than 40% in each case. Also, the inhibition in [14] and in [15] was less than 40% throughout. The molecule also returned a growth, % of control at 100 µM in experiment [12] of 62%.
Take `O=C1Cc2cnn(-c3ccc(F)cc3F)c2-c2ccccc2N1`: the inhibition in [1], in experiment [2], in experiment [3], in [4], in experiment [5] and in [6] was less than 40% each time. Moreover, the inhibition in [7], in experiment [8], in experiment [9], in [10], in [11] and in experiment [13] was less than 40% throughout. The inhibition in experiment [14] and in experiment [15] was less than 40% throughout. The growth, % of control at 100 µM in [12] was 41%.
On to `O=C1Cc2cnn(-c3ccccc3F)c2-c2ccccc2N1`, for which the inhibition in experiment [1], in experiment [2], in [3], in experiment [4], in experiment [5] and in experiment [6] was less than 40% each time. The inhibition in experiment [7], in [8], in experiment [9], in experiment [10], in experiment [11] and in experiment [13] was less than 40% in each case. Besides, the inhibition in experiment [14] and in experiment [15] was less than 40% throughout. For the same molecule, in [12], the growth, % of control at 100 µM was found to be 49%.
